Experimental data: ChEMBL document CHEMBL4706647, “Development and optimization of halogenated vinyl sulfones as Nrf2 activators for the treatment of Parkinson's disease” (Eur J Med Chem, 2021)
The source made the active and inactive calls. The calls are words filed in the database; no cut-off is given here.

Columns and labels:
[1] = target: T1, Nuclear factor erythroid 2-related factor 2 (Mus musculus) (UniProt Q60795); experiment: Activation of Nrf2 in mouse BV-2 cells assessed as increase in Gclc mRNA expression after 6 hrs by RT-qPCR analysis; type: cell-based; settings: filed as activator, dose 0.03-1 µM
T1 sequence (whole entry): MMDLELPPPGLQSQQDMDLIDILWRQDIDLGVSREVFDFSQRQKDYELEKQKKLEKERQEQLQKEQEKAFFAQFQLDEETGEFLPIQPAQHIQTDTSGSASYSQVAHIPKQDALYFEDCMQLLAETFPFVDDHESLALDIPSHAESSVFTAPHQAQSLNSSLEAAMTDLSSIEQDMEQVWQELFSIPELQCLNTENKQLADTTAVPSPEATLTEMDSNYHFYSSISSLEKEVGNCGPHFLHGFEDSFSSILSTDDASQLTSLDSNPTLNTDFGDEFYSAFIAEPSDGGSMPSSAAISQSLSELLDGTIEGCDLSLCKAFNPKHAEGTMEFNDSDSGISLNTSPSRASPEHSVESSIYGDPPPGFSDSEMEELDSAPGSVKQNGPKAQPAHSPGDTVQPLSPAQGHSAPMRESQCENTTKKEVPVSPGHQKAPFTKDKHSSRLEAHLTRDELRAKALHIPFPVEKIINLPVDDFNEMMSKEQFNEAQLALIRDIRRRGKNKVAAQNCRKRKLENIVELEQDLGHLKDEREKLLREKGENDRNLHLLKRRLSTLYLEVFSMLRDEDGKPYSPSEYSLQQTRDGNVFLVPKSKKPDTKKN
Summary of the method: (§1)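 BV-2 cells exposed to a range of concentrations for 6 h. Ho1, Gclc, Gclm and Sod1 mRNA quantified by RT-qPCR and expressed relative to vehicle-treated control. Mean ± SEM, n = 3; Student's t-test.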

[2] = tested on: Mus musculus; experiment: (§2) Neuroprotective activity in MPTP-induced C57BL/6 mouse model of Parkinson's disease assessed as reduction in time to turn at 30 mg/kg, po pretreated for 1 day followed by MPTP challenge and subsequent compound dosing for 2 days measured 6 days post MPTP challenge by vertical grid test; type: functional, organism-based; settings: time 7.0 day
Summary of the method: (§3)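 Male C57BL/6 mice, 10 weeks old, 23–26 g, n = 10 per group. Dosed 30 mg/kg p.o. for 3 consecutive days in 10% N-methyl-2-pyrrolidone/20% Tween-80 in water. On day 2, MPTP-HCl 20 mg/kg i.p. given four times at 2 h intervals. Coat-hanger (scored 1–5, test done twice) and vertical grid tests run 6 days after MPTP. Brains taken next day for anti-TH immunohistochemistry (1:1000, DAB).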

[3] = target: T1, Nuclear factor erythroid 2-related factor 2 (Mus musculus); experiment: Activation of Nrf2 in mouse BV-2 cells assessed as increase in GCLC expression after 6 hrs by Western blot analysis; type: cell-based; settings: filed as activator, dose 0.02-10 µM
Summary of the method: (§4)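 BV-2 microglia grown in RPMI-1640 with 10% FBS, penicillin-streptomycin and 2 mM L-glutamine at 37 °C, 5% CO2. Cells exposed to a range of concentrations for 6 h, then HO-1, GCLC, GCLM and SOD1 protein measured by Western blot. Band intensity normalized to β-actin and given as fold of vehicle control. Mean ± SEM, n = 3, three separate experiments.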

[4] = Cytotoxicity against mouse BV-2 cells assessed cell viability at 10 uM measured after 6 hrs by Ez-cytox reagent based assay relative to control; settings: read-out: Activity
[5] = tested on: Mus musculus; experiment: Neuroprotective activity in MPTP-induced C57BL/6 mouse model of Parkinson's disease assessed as reduction in time to climb down at 30 mg/kg, po pretreated for 1 day followed by MPTP challenge and subsequent compound dosing for 2 days measured 6 days post MPTP challenge by vertical grid test; type: functional, organism-based; settings: time 7.0 day; summary of the method: as §3
[6] = Cytotoxicity against mouse BV-2 cells assessed cell viability at 1 uM measured after 6 hrs by Ez-cytox reagent based assay relative to control; settings: read-out: Activity
Summary of the method: (§5)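 BV-2 cells (1.0 × 10⁴/well) grown 24 h at 37 °C, 5% CO2, then treated 6 h at […]. Viability expressed as percent of control.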

[7] = target: Voltage-gated inwardly rectifying potassium channel KCNH2 (Homo sapiens, UniProt Q12809); experiment: Inhibition of fluorescence tracer red binding to human ERG measured after 4 hrs by fluorescence polarization assay
[8] = target: T1, Nuclear factor erythroid 2-related factor 2 (Mus musculus); experiment: Activation of Nrf2 in mouse BV-2 cells assessed as increase in nuclear Nrf2 levels after 6 hrs by Western blot analysis; type: cell-based; settings: filed as activator, dose 0.02-10 µM
[9] = target: T1, Nuclear factor erythroid 2-related factor 2 (Mus musculus); experiment: Activation of Nrf2 in mouse BV-2 cells assessed as increase in SOD1 expression at 10 uM after 6 hrs by Western blot analysis relative to control; type: cell-based; settings: filed as activator; summary of the method: as §4
[10] = target: T1, Nuclear factor erythroid 2-related factor 2 (Mus musculus); experiment: Activation of Nrf2 in mouse BV-2 cells assessed as increase in Sod1 mRNA expression after 6 hrs by RT-qPCR analysis; type: cell-based; settings: filed as activator, dose 0.03-1 µM; summary of the method: as §1
[11] = target: CYP3A4 (Homo sapiens, UniProt P08684); experiment: Inhibition of CYP3A4 (unknown origin) assessed as residual activity; type: ADME
[12] = target: T1, Nuclear factor erythroid 2-related factor 2 (Mus musculus); experiment: Activation of Nrf2 in mouse BV-2 cells assessed as increase in GCLM expression at 10 uM after 6 hrs by Western blot analysis relative to control; type: cell-based; settings: filed as activator; summary of the method: as §4
[13] = Stability in human plasma assessed as parent compound remaining after 30 mins by LC-MS/MS analysis; type: ADME, cell-free; settings: read-out: Stabilty
[14] = target: T1, Nuclear factor erythroid 2-related factor 2 (Mus musculus); experiment: Activation of Nrf2 in mouse BV-2 cells assessed as increase in nuclear Nrf2 levels at 0.5 uM after 6 hrs by Western blot analysis relative to control; type: cell-based; settings: filed as activator
[15] = target: T1, Nuclear factor erythroid 2-related factor 2 (Mus musculus); experiment: Activation of Nrf2 in mouse BV-2 cells assessed as increase in Gclc mRNA expression at 1 uM after 6 hrs by RT-qPCR analysis relative to control; type: cell-based; settings: filed as activator; summary of the method: as §1
[16] = target: T1, Nuclear factor erythroid 2-related factor 2 (Mus musculus); experiment: Activation of Nrf2 in mouse BV-2 cells assessed as increase in Gclm mRNA expression after 6 hrs by RT-qPCR analysis; type: cell-based; settings: filed as activator, dose 0.03-1 µM; summary of the method: as §1
[17] = target: T1, Nuclear factor erythroid 2-related factor 2 (Mus musculus); experiment: Activation of Nrf2 in mouse BV-2 cells assessed as increase in HO1 expression after 6 hrs by Western blot analysis; type: cell-based; settings: filed as activator, dose 0.02-10 µM; summary of the method: as §4
[18] = tested on: Mus musculus; experiment: as §2, with “TH-immunoreactive fiber density” for “time to turn”, “post-MPTP” for “post MPTP”, “immunohistochemistry” for “vertical grid test”; type: functional, organism-based; settings: time 7.0 day; summary of the method: as §3
[19] = Cytotoxicity against mouse BV-2 cells assessed cell viability at 0.1 uM measured after 6 hrs by Ez-cytox reagent based assay relative to control; settings: read-out: Activity; summary of the method: as §5
[20] = target: CYP2D6 (Homo sapiens, UniProt P10635); experiment: Inhibition of CYP2D6 (unknown origin) assessed as residual activity; type: ADME
[21] = tested on: BV-2; experiment: Antiinflammatory activity in mouse BV-2 cells assessed as inhibition of LPS-induced nitric oxide production preincubated for 6 hrs followed by LPS stimulation and measured after 24 hrs by griess assay; type: functional, cell-based; settings: dose 0.01-3 µM, time 30.0 hrs
Summary of the method: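 Nitrite in medium read by Griess reaction. BV-2 cells pretreated 6 h across a dose range, then given LPS for 24 h. Medium treated with 1% sulfanilamide in 5% phosphoric acid, then 0.1% N-1-naphthylethylenediamine, each 5 min at RT in the dark. A540 read and converted against a nitrite standard curve.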

Voltage-gated inwardly rectifying potassium channel KCNH2, sequence (Q12809 whole entry): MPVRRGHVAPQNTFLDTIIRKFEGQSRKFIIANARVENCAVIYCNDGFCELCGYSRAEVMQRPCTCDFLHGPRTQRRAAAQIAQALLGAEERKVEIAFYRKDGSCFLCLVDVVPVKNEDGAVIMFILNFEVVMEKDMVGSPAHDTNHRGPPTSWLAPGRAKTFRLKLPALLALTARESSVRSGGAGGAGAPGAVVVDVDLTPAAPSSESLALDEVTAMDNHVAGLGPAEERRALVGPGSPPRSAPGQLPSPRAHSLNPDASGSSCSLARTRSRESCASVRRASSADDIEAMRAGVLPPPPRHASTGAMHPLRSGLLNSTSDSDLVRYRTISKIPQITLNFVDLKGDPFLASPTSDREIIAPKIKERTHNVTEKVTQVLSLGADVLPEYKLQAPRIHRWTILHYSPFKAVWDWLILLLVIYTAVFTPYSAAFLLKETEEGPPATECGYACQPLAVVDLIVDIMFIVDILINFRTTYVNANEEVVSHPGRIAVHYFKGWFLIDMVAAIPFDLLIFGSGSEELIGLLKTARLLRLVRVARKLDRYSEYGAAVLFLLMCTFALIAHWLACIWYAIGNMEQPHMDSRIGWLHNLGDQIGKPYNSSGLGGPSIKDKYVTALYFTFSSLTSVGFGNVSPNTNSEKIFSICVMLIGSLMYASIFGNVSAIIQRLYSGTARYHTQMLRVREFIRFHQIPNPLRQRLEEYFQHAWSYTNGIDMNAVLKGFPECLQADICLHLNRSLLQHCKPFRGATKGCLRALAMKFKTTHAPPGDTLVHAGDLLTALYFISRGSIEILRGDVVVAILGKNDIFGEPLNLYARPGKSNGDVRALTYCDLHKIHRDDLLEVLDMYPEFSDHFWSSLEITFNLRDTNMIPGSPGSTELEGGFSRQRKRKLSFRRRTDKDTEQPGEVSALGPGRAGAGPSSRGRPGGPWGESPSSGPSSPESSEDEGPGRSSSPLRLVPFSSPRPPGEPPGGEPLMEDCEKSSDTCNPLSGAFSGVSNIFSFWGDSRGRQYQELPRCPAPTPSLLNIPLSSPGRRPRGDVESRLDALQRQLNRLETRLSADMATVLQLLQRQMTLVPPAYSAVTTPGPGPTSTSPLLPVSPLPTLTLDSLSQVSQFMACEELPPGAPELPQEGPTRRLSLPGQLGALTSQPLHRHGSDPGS
CYP3A4, sequence (P08684 whole entry): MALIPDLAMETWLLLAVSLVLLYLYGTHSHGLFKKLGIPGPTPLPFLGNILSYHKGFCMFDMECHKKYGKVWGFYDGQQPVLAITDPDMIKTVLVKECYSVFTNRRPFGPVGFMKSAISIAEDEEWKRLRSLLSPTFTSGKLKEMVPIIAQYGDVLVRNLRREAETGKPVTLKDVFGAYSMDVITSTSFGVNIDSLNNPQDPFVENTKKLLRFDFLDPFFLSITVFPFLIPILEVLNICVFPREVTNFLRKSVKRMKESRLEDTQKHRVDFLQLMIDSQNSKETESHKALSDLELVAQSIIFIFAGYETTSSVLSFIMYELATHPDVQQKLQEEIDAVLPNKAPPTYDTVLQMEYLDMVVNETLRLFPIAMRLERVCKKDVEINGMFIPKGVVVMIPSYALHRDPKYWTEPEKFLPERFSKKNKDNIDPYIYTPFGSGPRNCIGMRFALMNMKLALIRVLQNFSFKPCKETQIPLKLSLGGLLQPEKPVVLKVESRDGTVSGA
CYP2D6, sequence (P10635 whole entry): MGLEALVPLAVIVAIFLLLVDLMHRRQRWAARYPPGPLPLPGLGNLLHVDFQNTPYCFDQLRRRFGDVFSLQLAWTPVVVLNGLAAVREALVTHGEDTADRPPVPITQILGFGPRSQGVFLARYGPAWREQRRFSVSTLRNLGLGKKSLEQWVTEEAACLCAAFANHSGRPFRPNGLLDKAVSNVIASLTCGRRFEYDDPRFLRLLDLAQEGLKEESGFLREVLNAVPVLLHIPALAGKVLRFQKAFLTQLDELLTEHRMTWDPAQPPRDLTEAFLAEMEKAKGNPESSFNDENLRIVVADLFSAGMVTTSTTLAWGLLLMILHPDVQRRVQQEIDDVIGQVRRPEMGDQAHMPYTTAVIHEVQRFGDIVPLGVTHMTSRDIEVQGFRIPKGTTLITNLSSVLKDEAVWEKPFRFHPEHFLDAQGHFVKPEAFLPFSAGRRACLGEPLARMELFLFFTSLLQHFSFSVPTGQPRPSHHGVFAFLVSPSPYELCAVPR

- Activity [1]: Dose-dependent effect
- Activity [3]: Dose-dependent effect
- Activity [8]: Dose-dependent effect
- fold change (FC) [9]: 6.6
- Activity [10]: Dose-dependent effect
- activity [11]: 91.2%
- fold change (FC) [12]: 26.1
- remaining at 0.5 h [13]: 97%
- fold change (FC) [14]: 11
- fold change (FC) [15]: 2.6
- Activity [16]: Dose-dependent effect
- Activity [17]: Dose-dependent effect
- activity [20]: 88%
SMILES: O=S(=O)(/C=C/c1ncccc1Cl)c1ccccc1Cl
- Activity [2]: Active
- viability at 6 h, 10 µM [4]: 100%
- Activity [5]: Active
- viability at 6 h, 1 µM [6]: 98.9%
- IC50 [7]: 110 µM
- Activity [18]: Active
- viability at 6 h, 0.1 µM [19]: 100%
- inhibition [21]: Dose-dependent effect
